Screening data: PubChem, Broad Institute
This excerpt belongs to a sample that is enriched for hits.
YB-1 expr inh – inhibitors of YB-1 gene expression, primary screen, cell-based, fluorescence. U2OS, qRT-PCR YB-1 vs CDIP delta delta Cp, 16 h; stronger effect = higher value; zero = DMSO, each unit about twofold. delta delta Cp (YB-1 minus CDIP) (test concentration not listed). 0.37% of 30,000 active. AID 434959, 2010;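 active = delta delta Cp rounded down to an integer at or above 3, about 3 SD of DMSO wells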;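 note: higher means less YB-1 transcript or more CDIP transcript relative to DMSO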
INS-1E ATP HTS – protection of INS-1E cells from cytokine death, primary screen, ATP luminescence, single point; protection from cytokine-induced ATP loss, % at 10 µM; 0.1% of 20,000 active; INS-1E cytokine-induced death, 48 h; normalised: neutral wells 0, positive control 100;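 active = mean replicate protection from cytokine-induced ATP loss at least 50% and at least 75% of replicates each reaching 50%; inconclusive = meets only one of the two criteria, mean or replicate share; inactive = fails both the mean and replicate share criteria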
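Material: INS-1E rat cells; Quantity: 8000 cells/well; Buffer or medium: phenol-red-free RPMI with 5% fetal bovine serum; Probe or stimulus: cytokine cocktail of IFN-γ, TNF-α and IL-1β; Compound dosing: single test concentration per compound, delivered by pin transfer; Incubation: 48 h co-treatment, 10 min post-lysis read; Signal: CellTiter-Glo luminescence.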
T cruzi HTS – inhibitors of intracellular Trypanosoma cruzi, primary screen, cell-based, plate reader, single point, set 2. intracellular Trypanosoma cruzi in host cells. activity score (inhibition), % at 5.01 µM. 4.9% of 22,000 active. AID 651903, 2012; in the data active = activity score above about 55%; inconclusive = no clear call, values can overlap the other calls;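 note: parasites and compound incubated about four days before reading; 0% = median of neutral control wells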
Starred values were filed as active, the others as inactive; ? = inconclusive; / = no result given.

SMILES	YB-1 expr inh	INS-1E ATP HTS	T cruzi HTS
COCCCN1C(=O)[C@@]2(Cc3ccccc31)c1ccccc1C(=O)N(Cc1ccccc1C(F)(F)F)[C@H]2c1ccc(CO)cc1	-0.037	/	/
C[C@@H]1CN([C@@H](C)CO)C(=O)c2cc(NS(=O)(=O)c3ccccc3)ccc2O[C@@H]1CN(C)Cc1ccc(C(F)(F)F)cc1	-0.44	-7	5
C[C@H](CO)N1C[C@H](C)[C@H](CN(C)C)Oc2ncc(-c3cccc(F)c3)cc2C1=O	-0.18	/	71*
C[C@H]1CN([C@@H](C)CO)C(=O)c2cccc(NC(=O)Nc3cccc4ccccc34)c2O[C@H]1CN(C)Cc1ccc(C(=O)Nc2ccccc2N)cc1	0.34	-10	68*
C[C@@H]1CN([C@H](C)CO)C(=O)Cc2cc(N(C)C)ccc2O[C@H]1CN(C)S(=O)(=O)c1ccccc1	-0.11	4	-21
O=C(c1ccccc1)N1CN(C2CCCCC2)Cc2c1sc1c2CCCC1	-0.25	/	/
C[C@@H]1CN([C@@H](C)CO)C(=O)Cc2cc(NC(=O)C3CCCCC3)ccc2O[C@@H]1CN(C)C(=O)NC1CCCCC1	0.18	-1	-6
O=C(CCCCC(=O)N/N=C\c1ccc2c(c1)Cc1ccccc1-2)NO	0.32	94*	17
O=C(CCCCCC(=O)N/N=C/c1c[nH]c2ccccc12)NO	-0.75	91*	-1
C[C@H](CO)N1C[C@H](C)[C@@H](CN(C)S(=O)(=O)c2ccc(Cl)cc2)Oc2c(NC(=O)c3ccc(-c4nccs4)cc3)cccc2C1=O	-0.4	2	30
C[C@H](CO)N1C[C@H](C)[C@@H](CN(C)C(=O)Nc2ccc(C(F)(F)F)cc2)Oc2c(NC(=O)Nc3cccc4ccccc34)cccc2C1=O	0.22	-34	52
CC(C)=CCC[C@H](C)C/C=N/NC(=O)CCCCCCC(=O)Nc1ccccc1O	0.19	6	4
Cc1ccc(/C=N/NC(=O)CCCCCC(=O)O)o1	-0.49	-3	-15
Cc1cc(C)c2c(c1C(=O)Nc1cccc(C(F)(F)F)c1)CC(C)(C)C2=O	-0.34	/	/
Cc1cccc(CN(C)C[C@@H]2Oc3ncc(-c4ccc(F)cc4)cc3C(=O)N([C@H](C)CO)C[C@@H]2C)c1	0.1	/	34
C[C@H](CO)N1C[C@H](C)[C@H](CN(C)Cc2ccc(C(=O)Nc3ccccc3N)cc2)Oc2ccc(NC(=O)C3CC3)cc2CC1=O	-0.55	32	63*
C[C@H](CO)N1C[C@H](C)[C@@H](CN(C)C(=O)Nc2cccc3ccccc23)Oc2c(NC(=O)Nc3ccc(C(F)(F)F)cc3)cccc2C1=O	0.56	-8	61*
C[C@H]1CN([C@@H](C)CO)C(=O)c2cc(NS(=O)(=O)c3ccccc3)ccc2O[C@H]1CN(C)S(=O)(=O)c1ccc(Cl)cc1	0.059	0	-7
C[C@@H]1CN([C@H](C)CO)C(=O)Cc2cc(NS(C)(=O)=O)ccc2O[C@@H]1CN(C)Cc1ccc(Cl)c(Cl)c1	-0.16	-13	28
C[C@H]1CN([C@@H](C)CO)C(=O)c2cccc(NC(=O)c3ccncc3)c2O[C@H]1CN(C)CC1CCCCC1	0.3	4	57*
COC(=O)CCCCCCC(=O)N/N=C/c1ccc2ccccc2n1	-0.21	11	18
Cc1ccc(S(=O)(=O)N(C)C[C@@H]2Oc3ncc(C#Cc4ccc(C(F)(F)F)cc4)cc3C(=O)N([C@H](C)CO)C[C@@H]2C)cc1	-0.51	-3	89*
O=C(O)CCCCCCC(=O)N/N=C/c1ccc(C(F)(F)F)cc1	0.15	12	-9
C[C@H]1CN([C@@H](C)CO)C(=O)c2cc(NC(=O)Nc3ccc(C(F)(F)F)cc3)ccc2O[C@H]1CN(C)Cc1ccc(C(F)(F)F)cc1	-0.38	-14	?
C[C@H](CO)N1C[C@H](C)[C@H](CN(C)C(=O)Nc2ccc(F)cc2)Oc2ncc(-c3cccc(C(F)(F)F)c3)cc2C1=O	0.057	/	51
SMILES	YB-1 expr inh	INS-1E ATP HTS	T cruzi HTS
C[C@@H]1CCCCO[C@H](CN(C)C(=O)CCCN(C)C)[C@@H](C)CN([C@H](C)CO)C(=O)c2cc(NC(=O)Nc3ccccc3)ccc2O1	-0.42	9	23
C[C@H]1CN([C@@H](C)CO)C(=O)c2cc(NC(=O)Nc3ccc(C(F)(F)F)cc3)ccc2O[C@@H]1CN(C)C(=O)Nc1ccc(F)cc1	0.073	2	-3
C[C@@H]1CCCCO[C@@H](CN(C)CC2CCCCC2)[C@@H](C)CN([C@H](C)CO)C(=O)c2cc(NC(=O)Nc3ccccc3)ccc2O1	-0.037	-15	52
O=C(CCCCC(=O)N/N=C/c1ccc(-c2cccc(Cl)c2)o1)NO	-0.42	149*	19
Cc1ccc(S(=O)(=O)N(C)C[C@H]2Oc3ccc(NS(=O)(=O)c4ccc(Cl)cc4)cc3C(=O)N([C@@H](C)CO)C[C@@H]2C)cc1	-0.23	4	8
C[C@@H]1CN([C@@H](C)CO)C(=O)CCCn2cc(nn2)CO[C@@H]1CN(C)Cc1ccc(C(=O)O)cc1	-0.36	/	-28
C[C@@H]1CN([C@@H](C)CO)C(=O)c2cc(NC(=O)Nc3ccc4c(c3)OCO4)ccc2O[C@@H]1CN(C)Cc1ccc(C(=O)Nc2ccccc2N)cc1	-0.23	4	46
C[C@@H]1CN([C@H](C)CO)C(=O)c2cc(NS(=O)(=O)c3ccc(F)cc3)ccc2O[C@H]1CN(C)Cc1ccc(C(=O)O)cc1	-0.15	9	-22
C[C@H](CO)N1C[C@H](C)[C@H](CN(C)S(=O)(=O)c2ccc(Cl)cc2)Oc2c(NC(=O)c3nc4ccccc4s3)cccc2C1=O	0.28	-58	71*
COc1ccc(NC(=O)N(C)C[C@@H]2Oc3ccc(NC(=O)NC4CCCCC4)cc3C(=O)N([C@@H](C)CO)C[C@H]2C)cc1	0.19	2	-10
C[C@H]1CN([C@@H](C)CO)C(=O)Cc2cc(NC(=O)c3ccncc3)ccc2O[C@H]1CN(C)S(=O)(=O)c1cn(C)cn1	-0.6	-16	-5
C[C@@H]1CN([C@@H](C)CO)C(=O)c2cc(NC(=O)Nc3ccc(C(F)(F)F)cc3)ccc2O[C@H]1CN(C)S(=O)(=O)c1ccccc1	-0.47	-28	68*
C[C@@H]1CN([C@@H](C)CO)C(=O)Cc2cc(NS(=O)(=O)c3ccc(Cl)cc3)ccc2O[C@@H]1CN(C)Cc1ccc(Cl)c(Cl)c1	0.3	-17	61*
C[C@@H]1CN([C@H](C)CO)C(=O)c2cc(NS(=O)(=O)c3ccccc3)ccc2O[C@@H]1CN(C)Cc1ccc(-c2ccccc2)cc1	-0.37	-28	66*
